Results as given in ChEMBL document CHEMBL1828628, “Discovery of a tetrahydroisoquinoline-based hydroxamic acid derivative (ZYJ-34c) as histone deacetylase inhibitor with potent oral antitumor activities” (J Med Chem, 2011).
Calls of active or inactive are those of the source. No cut-off for these calls is given here.

How the values were obtained:
Histone deacetylase = test: Inhibition of HDAC in human HeLa cell nuclear extracts using Boc-Lys (acetyl)-AMC as substrate after 30 mins by fluorescence assay; format: protein assay
Summary of the method: (§1)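 Enzyme (HeLa nuclear extract, HDAC6 or HDAC8) preincubated 5 min with a series of compound concentrations. Fluorogenic Boc-Lys(acetyl)-AMC substrate then added and incubated 37 °C for 30 min. Reaction stopped with developer containing trypsin and TSA, 20 min at 37 °C. Fluorescence read at ex 390/em 460 nm. Inhibition taken relative to control wells; IC50 from regression of concentration/inhibition data.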

MDA-MB-231 [1] = test: Cell cycle arrest in human MDA-MB-231 cells assessed as accumulation at G2 phase at 2 to 5 uM after 48 hrs using propidium iodide staining by flow cytometric analysis; format: functional, cell-based
Summary of the method: (§2)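 MDA-MB-231 cells were seeded at 4 × 10^5 per well and incubated overnight, then treated for 48 h. Cells were fixed overnight in 70% ethanol phosphate buffer and washed twice with PBS. They were treated with DNase-free RNase A (1 mg/mL) for 30 min, then stained with propidium iodide for 30 min in the dark at room temperature. DNA content was read by FACScan flow cytometry.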

HeLa = test: Antiproliferative activity against human HeLa cells after 48 hrs by MTT assay; format: functional, cell-based
Summary of the method: (§3)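 Cells kept in RPMI1640 with 10% FBS at 37 °C, 5% CO2. Cells were passaged into 96-well plates the day before dosing and left ≥4 h before compound addition. Exposure was 48 h, then 0.5% MTT for 4 h. Formazan was extracted with DMSO for 15 min and read at 570 nm. IC50 was derived from inhibition ratios; mean of three experiments.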

[2] = Antiproliferative activity against human ES2 cells after 48 hrs by MTT assay; format: functional, cell-based; conditions: ES-2, 48 h; summary of the method: as §3
Mus musculus [3] = test: Toxicity in human HCT116 cells xenografted BALB/c nu mouse assessed as signs of organ toxicity at 60 mg/kg, po qd for 19 days; format: organism-based, HCT-116; set-up: dose 60 mg/kg, route oral; conditions: in vivo, 456 h
Mus musculus [4] = test: Toxicity in human MDA-MB-231 cells xenografted BALB/c nu mouse assessed as change in body weight at 90 mg/kg, po qd for 19 days; format: organism-based; set-up: dose 90 mg/kg, route oral; conditions: in vivo, 456 h
Summary of the method: (§4)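 Female BALB/c-nu mice, 5–6 weeks old, bearing subcutaneous right-flank xenografts. Mice were randomized 6 per group at about 100 mm3 tumor size. Dosing was oral or intraperitoneal for 19 days; controls received an equal volume of PBS containing DMSO. Body weight was monitored regularly during treatment, and tumors were measured by caliper every three days.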

Mus musculus [5] = test: Toxicity in human HCT116 cells xenografted BALB/c nu mouse assessed as change in body weight at 60 mg/kg, po qd for 19 days; format: organism-based, HCT-116; set-up: dose 60 mg/kg, route oral; conditions: in vivo, 456 h; summary of the method: as §4
[6] = molecular target: T1, Protein deacetylase HDAC6 (Homo sapiens, UniProt Q9UBN7); test: Inhibition of HDAC6 using Boc-Lys (acetyl)-AMC as substrate after 30 mins by fluorescence assay; summary of the method: as §1
T1 sequence (Q9UBN7 whole entry): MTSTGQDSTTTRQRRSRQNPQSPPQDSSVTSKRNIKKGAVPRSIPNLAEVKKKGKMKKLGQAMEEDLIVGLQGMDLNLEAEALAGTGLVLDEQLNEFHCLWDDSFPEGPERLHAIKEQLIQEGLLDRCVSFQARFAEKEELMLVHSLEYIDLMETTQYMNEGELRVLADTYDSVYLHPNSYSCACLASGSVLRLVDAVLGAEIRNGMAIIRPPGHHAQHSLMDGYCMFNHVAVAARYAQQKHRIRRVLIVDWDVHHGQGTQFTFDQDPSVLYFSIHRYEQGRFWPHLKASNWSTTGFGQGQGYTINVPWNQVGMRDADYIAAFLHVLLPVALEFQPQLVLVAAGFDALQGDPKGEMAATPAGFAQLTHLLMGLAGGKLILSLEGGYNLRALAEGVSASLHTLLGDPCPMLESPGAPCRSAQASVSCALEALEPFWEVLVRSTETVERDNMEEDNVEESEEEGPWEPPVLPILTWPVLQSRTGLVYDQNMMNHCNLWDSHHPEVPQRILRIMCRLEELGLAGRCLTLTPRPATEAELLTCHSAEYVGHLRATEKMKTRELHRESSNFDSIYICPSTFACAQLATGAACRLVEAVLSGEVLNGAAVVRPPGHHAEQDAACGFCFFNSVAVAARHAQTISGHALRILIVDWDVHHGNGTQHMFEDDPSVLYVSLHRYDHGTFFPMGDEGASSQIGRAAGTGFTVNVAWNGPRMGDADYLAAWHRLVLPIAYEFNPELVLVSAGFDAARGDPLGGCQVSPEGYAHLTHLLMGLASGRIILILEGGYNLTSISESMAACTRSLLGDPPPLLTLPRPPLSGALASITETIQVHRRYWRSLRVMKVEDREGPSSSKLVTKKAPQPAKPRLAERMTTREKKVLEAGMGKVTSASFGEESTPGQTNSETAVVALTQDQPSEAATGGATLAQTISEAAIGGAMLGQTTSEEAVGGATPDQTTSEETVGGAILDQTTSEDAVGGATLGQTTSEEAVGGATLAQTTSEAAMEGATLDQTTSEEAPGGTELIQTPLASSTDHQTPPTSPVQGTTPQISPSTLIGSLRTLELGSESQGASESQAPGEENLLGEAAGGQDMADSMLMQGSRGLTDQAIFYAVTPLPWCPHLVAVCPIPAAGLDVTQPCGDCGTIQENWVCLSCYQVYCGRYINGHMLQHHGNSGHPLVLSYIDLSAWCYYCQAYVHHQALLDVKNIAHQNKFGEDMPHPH

MDA-MB-231 [7] = test: Cell cycle arrest in human MDA-MB-231 cells assessed as accumulation at G1 phase at 0.5 uM after 48 hrs using propidium iodide staining by flow cytometric analysis; format: functional, cell-based; summary of the method: as §2
HCT-116 [8] = test: Antitumor activity against human HCT116 cells xenografted in BALB/c nu mouse assessed as tumor growth inhibition administered as po qd for 19 days relative to control; format: functional, organism-based
Summary of the method: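 Female athymic BALB/c-nu mice, 5–6 weeks old, were inoculated subcutaneously in the right flank with RPMI1640/10% FBS-cultured tumor cells (5 × 10^6 for MDA-MB-231). At about 100 mm3 (~10 days), mice were randomized 6 per group and dosed orally or intraperitoneally for 19 days. Vehicle controls received PBS containing DMSO. TGI = (control − treated mean tumor weight)/control mean tumor weight, at end of treatment.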

Mus musculus [9] = test: Toxicity in mouse H22 cells xenografted Kunming mouse assessed as change in body weight at 60 mg/kg, po qd for 19 days; format: organism-based; set-up: dose 60 mg/kg, route oral; conditions: in vivo, 456 h
[10] = Stability in artificial gastric juice; format: physicochemical; conditions: simulated gi fluid
[11] = molecular target: Aminopeptidase N (Homo sapiens) (UniProt P15144); test: Inhibition of aminopeptidase N
HCT-116 [12] = test: Antitumor activity against human HCT116 cells xenografted in BALB/c nu mouse assessed as tumor growth inhibition at 90 mg/kg, po qd for 19 days relative to control; format: functional
PC-3 = test: Antiproliferative activity against human PC3 cells after 48 hrs by MTT assay; format: functional, cell-based; conditions: PC-3, 48 h
HL-60 = test: Antiproliferative activity against human HL60 cells after 48 hrs by MTT assay; format: functional, cell-based; conditions: HL-60, 48 h; summary of the method: as §3

Chain of Aminopeptidase N (Homo sapiens) (P15144 whole entry): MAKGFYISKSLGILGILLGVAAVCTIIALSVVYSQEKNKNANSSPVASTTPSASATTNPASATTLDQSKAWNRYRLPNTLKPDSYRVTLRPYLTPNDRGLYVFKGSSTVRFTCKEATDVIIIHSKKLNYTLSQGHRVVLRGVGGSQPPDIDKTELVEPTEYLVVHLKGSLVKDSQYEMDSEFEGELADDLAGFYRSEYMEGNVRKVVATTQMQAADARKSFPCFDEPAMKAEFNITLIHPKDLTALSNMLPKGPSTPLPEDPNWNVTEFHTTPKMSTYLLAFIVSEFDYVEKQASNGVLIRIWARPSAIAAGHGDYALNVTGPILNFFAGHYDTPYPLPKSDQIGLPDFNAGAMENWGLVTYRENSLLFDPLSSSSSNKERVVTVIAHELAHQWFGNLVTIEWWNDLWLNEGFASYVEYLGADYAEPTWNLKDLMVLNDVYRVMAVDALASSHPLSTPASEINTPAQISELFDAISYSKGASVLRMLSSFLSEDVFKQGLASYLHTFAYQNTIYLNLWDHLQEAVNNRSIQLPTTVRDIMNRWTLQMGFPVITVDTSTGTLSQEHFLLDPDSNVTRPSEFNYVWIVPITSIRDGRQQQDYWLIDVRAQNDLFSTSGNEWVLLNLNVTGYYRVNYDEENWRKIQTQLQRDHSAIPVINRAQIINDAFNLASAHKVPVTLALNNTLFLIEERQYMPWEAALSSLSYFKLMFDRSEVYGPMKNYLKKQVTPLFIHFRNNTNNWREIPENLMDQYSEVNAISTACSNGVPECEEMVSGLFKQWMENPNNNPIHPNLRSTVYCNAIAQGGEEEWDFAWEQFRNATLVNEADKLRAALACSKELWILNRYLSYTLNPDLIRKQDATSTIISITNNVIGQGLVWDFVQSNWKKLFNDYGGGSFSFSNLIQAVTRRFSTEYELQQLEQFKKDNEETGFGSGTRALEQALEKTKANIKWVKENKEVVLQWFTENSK

CC[C@H](C)[C@H](NC(=O)CC(C)(C)C)C(=O)N1Cc2cc(OCC(=O)NO)ccc2C[C@H]1C(=O)Nc1ccc(OC)cc1
IC50 (Histone deacetylase): 0.052 µM
Activity (MDA-MB-231 [1]): Active
IC50 (HeLa): 56.1 µM
IC50 [2]: 12.9 µM
Activity (Mus musculus [3]): Non-toxic
Activity (Mus musculus [4]): Non-toxic
Activity (Mus musculus [5]): Non-toxic
IC50 [6]: 0.056 µM
Activity (MDA-MB-231 [7]): Active
TGI (HCT-116 [8]): Dose-dependent effect
Activity (Mus musculus [9]): Non-toxic
Stability [10]: Stable
inhibition [11]: Active
T/C (HCT-116 [12]): 53%
inhibition in vivo at 90 mg/kg (HCT-116 [12]; Mus musculus, HCT-116, 456 h, read-out: TGI): 59%
IC50 (PC-3): 0.83 µM
IC50 (HL-60): 65.8 µM
